In ChEMBL document CHEMBL1145589, “Discovery of benzamide tetrahydro-4H-carbazol-4-ones as novel small molecule inhibitors of Hsp90” (Bioorg Med Chem Lett, 2008):

Tests used:
SK-BR-3 [1] = assay: Inhibition of Her2 degradation in human SKBR3 cells by ELISA; type: functional, cell-based
In short: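 Cellular ELISA in SKBR3 cells treated 24 h with compound, then methanol-fixed; Her2 detected with mouse anti-Her2 primary and peroxidase-conjugated anti-mouse secondary antibody; IC50 determined.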

[2] = Binding affinity to Hsp90 in pig spleen extract by Bradford protein assay; type: tissue-based, Sus scrofa
SW-620 = assay: Inhibition of cell proliferation in human SW620 cells; type: functional, cell-based
In short: (§1)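 Cells seeded in 96-well plates; compound added 24 h later, then growth continued for a further 72 or 144 h depending on the line's growth rate before proliferation was measured.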

A-375 [3] = assay: Induction of Hsp70 in human A375 cells; type: functional, cell-based
In short: (§2)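 High content imaging: A375 cells treated 24 h with compound, fixed in 4% PBS-buffered formalin, probed with anti-Hsp70 or anti-phospho-S6 primary antibodies, then TRITC- or FITC-conjugated secondaries, and imaged.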

NCI-H460 = assay: Inhibition of cell proliferation in human NCI-H460 cells; type: functional, cell-based; in short: as §1
LNCaP = assay: Inhibition of cell proliferation in human LNCAP cells; type: functional, cell-based; in short: as §1
MCF7 = assay: Inhibition of cell proliferation in human MCF7 cells; type: functional, cell-based; in short: as §1
SK-BR-3 [4] = assay: Inhibition of Her2 degradation in human SKBR3 cells
A-375 [5] = assay: Inhibition of cell proliferation in human A375 cells; type: functional, cell-based; in short: as §1
PC-3 = assay: Inhibition of cell proliferation in human PC3 cells; type: functional, cell-based; in short: as §1
HT-29 = assay: Inhibition of cell proliferation in human HT29 cells; type: functional, cell-based; in short: as §1
MDA-MB-231 = assay: Inhibition of cell proliferation in human MDA-MB-231 cells; type: functional, cell-based; in short: as §1
[6] = Inhibition of pS6 in A375 cells; type: cell-based; settings: A-375; in short: as §2
[7] = Inhibition of pErk in AU565 cells; type: cell-based
SK-MEL-5 = assay: Inhibition of cell proliferation in human SKMEL5 cells; type: functional, cell-based; in short: as §1

IC50 (SK-BR-3 [1]) [nM] | Kd [2] [nM] | Compound | also measured
5300 | 350 | CCCNc1cc(-n2c3c(c4ccccc42)C(=O)CCC3)ccc1C(N)=O | 
6800 | 310 | NC(=O)c1ccc(-n2c3c(c4ccccc42)C(=O)CCC3)cc1NC1CCC1 | 
> 50000 | 1800 | NC(=O)c1ccc(-n2c3c(c4ccccc42)C(=O)CCC3)cc1 | 
1300 | 270 | NC(=O)c1ccc(-n2c3c(c4ccccc42)C(=O)CCC3)cc1NCC1CC1 | 
2800 | 1100 | NC(=O)c1ccc(-n2c3c(c4cc(F)ccc42)C(=O)CCC3)cc1NCCCN1CCOCC1 | 
 | > 10000 | CC1(C)CC(=O)c2c(n(-c3ccc(C(N)=O)c(Nc4ccccc4)c3)c3ccccc23)C1 | 
> 50000 | > 10000 | COc1cc(-n2c3c(c4ccccc42)C(=O)CCC3)ccc1C(N)=O | 
> 10000 | 2900 | NC(=O)c1ccc(-n2c3c(c4ccccc42)C(=O)CCC3)cc1N | 
1200 | 900 | NC(=O)c1ccc(-n2c3c(c4ccccc42)C(=O)CCC3)cc1NC1CCC(O)CC1 (centres undefined) | 
560 | 410 | NC(=O)c1ccc(-n2c3c(c4ccccc42)C(=O)CCC3)cc1NC1CCOCC1 | IC50 (SW-620): 260 nM; IC50 (A-375 [3]): 230 nM; IC50 (NCI-H460): 900 nM; IC50 (LNCaP): 700 nM; IC50 (MCF7): 290 nM; IC50 (SK-BR-3 [4]): 560 nM; IC50 (A-375 [5]): 400 nM; IC50 (PC-3): 820 nM; IC50 (HT-29): 370 nM; IC50 (MDA-MB-231): 960 nM; IC50 [6]: 70 nM; IC50 [7]: 590 nM; IC50 (SK-MEL-5): 340 nM
5000 | 820 | NC(=O)c1ccc(-n2c3c(c4ccccc42)C(=O)CCC3)cc1NCc1ccncc1 | 
5400 | 250 | C=CCNc1cc(-n2c3c(c4cc(F)ccc42)C(=O)CCC3)ccc1C(N)=O | 
5400 | 350 | NC(=O)c1ccc(-n2c3c(c4ccccc42)C(=O)CCC3)cc1NC1CC1 | 
6900 | 2900 | CC1CC(=O)c2c(n(-c3ccc(C(N)=O)c(NCC4CC4)c3)c3ccccc23)C1 (centres undefined) | 
7000 |  | CC1CC(=O)c2c(n(-c3ccc(C(N)=O)c(NC4CC4)c3)c3ccccc23)C1 (centres undefined) | 
> 10000 | > 10000 | NC(=O)c1ccc(-n2c3c(c4ccccc42)C(=O)CCC3)cc1NCc1ccccc1 | 
 | > 10000 | CC1CC(=O)c2c(n(-c3ccc(C(N)=O)c(Br)c3)c3ccccc23)C1 (centres undefined) | 
1600 | 270 | NC(=O)c1ccc(-n2c3c(c4cc(F)ccc42)C(=O)CCC3)cc1NN1CCOCC1 | 

The next lines start with the compound.

Compound | IC50 (SK-BR-3 [1]) [nM] | Kd [2] [nM] | also measured
CC1(C)CC(=O)c2c(n(-c3ccc(C(N)=O)c(NC4CC4)c3)c3ccccc23)C1 | 610 | 350 | 
NC(=O)c1ccc(-n2c3c(c4cc(F)ccc42)C(=O)CCC3)cc1NC1CC1 | 1300 | 250 | 
CC1(C)CC(=O)c2c(n(-c3ccc(C(N)=O)cc3)c3ccccc23)C1 | > 50000 | 750 | 
NC(=O)c1ccc(-n2c3c(c4cc(F)ccc42)C(=O)CCC3)cc1NCc1cccnc1 | 6500 | 1100 | 
N#Cc1cc(-n2c3c(c4ccccc42)C(=O)CCC3)ccc1C(N)=O | > 50000 | > 10000 | 
NC(=O)c1ccc(-n2c3c(c4ccccc42)C(=O)CCC3)cc1Nc1ccccc1 | 2100 | 1000 | 
NC(=O)c1ccc(-n2c3c(c4ccccc42)C(=O)CCC3)cc1Br | > 10000 | > 10000 | 
CN(C)CCNc1cc(-n2c3c(c4cc(F)ccc42)C(=O)CCC3)ccc1C(N)=O | 34000 | 1200 | 
COc1ccc(CNc2cc(-n3c4c(c5ccccc53)C(=O)CCC4)ccc2C(N)=O)cc1 | > 10000 | > 10000 | 
NC(=O)c1ccc(-n2c3c(c4ccccc42)C(=O)CCC3)cc1NCCN1CCCC1 | 31000 | 1900 | 
COCCNc1cc(-n2c3c(c4ccccc42)C(=O)CCC3)ccc1C(N)=O | 8900 |  | 
COCCNc1cc(-n2c3c(c4cc(F)ccc42)C(=O)CCC3)ccc1C(N)=O | 4100 | 780 | 
